# Measured values taken from ChEMBL document CHEMBL1150201, “Verbascoside isolated from Lantana camara, an inhibitor of protein kinase C” (J Nat Prod, 1991).
# Calls of active or inactive are those of the source. The calls are words filed in the database; no cut-off is given here.
# Tests used:
# [1] = target: T1, Protein kinase C (PKC) (Rattus norvegicus) (UniProt P05696+P68403+P09216+P63319+P09215+Q64617+Q9WTQ0+P09217); test: Inhibition of rat brain PKC catalytic domain using histone type 3-S as substrate by noncompetitive Lineweaver-Burke plot analysis
# Procedure, shortened: (§1)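 Catalytic fragment made by incubating PKC for 10 min at 30° with 1 µg/ml trypsin, giving calcium- and lipid-independent activity. It was then assayed in the mixed-micelle histone phosphorylation assay, varying ATP or histone.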
# Protein kinase C (PKC) [2] = test: Inhibition of rat brain PKC catalytic domain by mixed micellar assay; procedure, shortened: as §1
# L1210 [3] = test: Cytotoxicity against mouse L1210 cells at 10 uM by MTT assay; type: functional, cell-based
# Procedure, shortened: (§2)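 MTT colorimetric assay after Mosmann, measuring reduction of the tetrazolium to blue formazan by viable cells, read photometrically. Treated cells were compared with the same number of untreated cells.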
# [4] = target: T1, Protein kinase C (PKC) (Rattus norvegicus); test: (§3) Inhibition of rat brain PKC by mixed micellar assay
# Procedure, shortened: (§4)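 PKC purified from rat brain, 0.5 µg per tube. Medium was 20 mM Tris/HCl pH 7.5, 10 mM MgCl₂, 200 µg/ml histone IIIS, micelles of 700 µM phosphatidylserine and 180 µM 1,2-dioleine in 0.3% Triton X-100, 0.2 mM CaCl₂, 100 µM ATP with [γ-³²P]-ATP and compound in DMSO. After 3 min at 30°, TCA-precipitated material was filtered and counted. Activity without micelles/CaCl₂ subtracted; 6 replicates.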
# Protein kinase C (PKC) [5] = test: as §3; procedure, shortened: as §4
# [6] = target: T1, Protein kinase C (PKC) (Rattus norvegicus); test: Displacement of [gamma32P]ATP from rat brain PKC catalytic domain by competitive Lineweaver-Burke plot analysis; procedure, shortened: as §1
# [7] = target: T1, Protein kinase C (PKC) (Rattus norvegicus); test: Displacement of [3H]PDBu from rat brain PKC at 1 mM by scintillation counting
# Procedure, shortened: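 PKC incubated 1 h at 30° in 250 µl of 50 mM Tris/HCl pH 7.4 with 1 mM CaCl₂, 39.2 nM [³H]-PDBu and 50 µg/ml PKC, plus compound. Nonspecific binding defined with 100-fold excess unlabelled PDBu. Diluted with ice-cold buffer, filtered on glass fiber, washed 3 times, bound radioactivity by scintillation counting.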
# Protein kinase C (PKC) [8] = test: Inhibition of rat brain PKC using histone type 3-S as substrate by noncompetitive Lineweaver-Burke plot analysis
# L1210 [9] = test: Antiproliferative activity against mouse L1210 cells after 48 hrs by coulter counting analysis; type: functional, cell-based; details: L1210, 48 h
# Procedure, shortened: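 L1210 cells seeded at 10^4 per well in DMEM with 10% fetal calf serum, 4 mM glutamine and penicillin/streptomycin, with compound added from DMSO. Grown 2 days at 37° in 5% CO₂, then counted in a Coulter counter. Cultures were logarithmically growing at plating; n = 6. IC₅₀ taken from linear regression lines.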
# Protein kinase C (PKC) [10] = test: Displacement of [gamma32P]ATP from rat brain PKC by competitive Lineweaver-Burke plot analysis
# Procedure, shortened: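 Rat brain PKC (0.5 µg) in the mixed-micelle assay with histone fixed at 200 µg/ml and ATP varied. Inhibitor levels were 0, 5, 10 and 15 µM. Data were analysed as double-reciprocal plots. Apparent Ki came from line intersections by unweighted least-squares fit.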
# LSTRA = test: Inhibition of protein tyrosine kinase in mouse LSTRA cells assessed as formation of [32P]phosphotyrosine at 100 uM by gel electrophoresis; type: cell-based
# [11] = Inhibition of PKA at 100 uM
# L1210 [12] = test: Cytotoxicity against mouse L1210 cells at 25 uM by MTT assay; type: functional, cell-based; procedure, shortened: as §2
Activity [1],IC50 (Protein kinase C (PKC) [2]),Activity [4],IC50 (Protein kinase C (PKC) [5]),Activity [6],inhibition [7],Ki (Protein kinase C (PKC) [8]),IC50 (L1210 [9]),Ki (Protein kinase C (PKC) [10]),inhibition [11],SMILES,Activity (L1210 [3]),inhibition (LSTRA),Activity (L1210 [12])
Active,21 µM,Dose-dependent effect,25 µM,Active,9%,28 µM,13 µM,22 µM,< 10%,C[C@@H]1O[C@@H](O[C@@H]2[C@@H](O)[C@H](OCCc3ccc(O)c(O)c3)O[C@H](CO)[C@H]2OC(=O)/C=C/c2ccc(O)c(O)c2)[C@H](O)[C@H](O)[C@H]1O [ACETOSIDE],inactive,< 10%,–
–,–,–,–,–,–,–,23.5 µM,–,–,C[C@H]1CNCCN1S(=O)(=O)c1cccc2cnccc12,–,–,inactive
